From ChEMBL document CHEMBL4219175, “Synthesis and biological evaluation of aminothiazoles against Histoplasma capsulatum and Cryptococcus neoformans” (Bioorg Med Chem, 2018)
≈ marks a conversion by molar mass, not a printed value.

Columns and labels:
[1] = Aqueous solubility of the compound at pH 7; assay type: physicochemical; conditions: aqueous medium
Histoplasma capsulatum [2] = experiment: Antifungal activity against Histoplasma capsulatum G217B ATCC 26032 at pH 7 measured over 5 days; assay type: functional, organism-based; conditions: G217B ATCC 26032, 120 h
Summary of the method: (§1)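 Yeasts pre-grown in HMM (37 °C, 5% CO2) to exponential phase, counted by hemacytometer, diluted into RPMI buffered with 25 mM HEPES (pH 7.0) or 25 mM MOPS (pH 5.0) at 5 x 10^5 per well; two-fold dilutions 40 to 0.078 µM, 37 °C, agitated twice daily. A595 read over 5 days, normalized to DMSO controls; 4-day data fitted by 4-parameter regression for IC50; MIC = ≤10% growth.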

[3] = Ratio of aqueous solubility at pH 5 to aqueous solubility at pH 7; assay type: physicochemical; conditions: buffer
Histoplasma capsulatum [4] = experiment: Antifungal activity against Histoplasma capsulatum G217B ATCC 26032 at pH 5 measured over 5 days; assay type: functional, organism-based; conditions: G217B ATCC 26032, 120 h; summary of the method: as §1
Cryptococcus neoformans [5] = experiment: Antifungal activity against wild type fluconazole-sensitive Cryptococcus neoformans serotype A H99 at pH 7 measured over 4 days; assay type: functional, organism-based; conditions: var grubii H99 , 96 h
Summary of the method: (§2)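 YPD-grown exponential-phase yeasts, hemacytometer-counted, diluted into RPMI buffered to pH 7.0 with 25 mM HEPES (or pH 5.0 with […] for pH comparison) at 2 x 10^3 per well; two-fold series 40 to 0.078 µM, 37 °C, agitated twice daily. A595 followed over 4 days versus DMSO controls; day-3 turbidity fitted by 4-parameter regression for IC50; MIC = growth ≤10% of untreated.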

Cryptococcus neoformans [6] = experiment: Antifungal activity against wild type fluconazole-sensitive Cryptococcus neoformans serotype A H99 at pH 5 measured over 4 days; assay type: functional, organism-based; conditions: var grubii H99 , 96 h; summary of the method: as §2
[7] = Aqueous solubility of the compound at pH 5; assay type: physicochemical; conditions: aqueous medium
[8] = Therapeutic index, ratio of IC50 for mouse P388D1 cells to IC50 for Histoplasma capsulatum G217B ATCC 26032; assay type: toxicity; conditions: read-out: Ratio IC50
Summary of the method: (§3)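 Ratio of P388D1 IC50 (72 h resazurin viability, 80 to 0.3 µM) to yeast IC50 from RPMI/HEPES pH 7.0 broth dilution with A595 turbidity and 4-parameter regression.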

[9] = Therapeutic index, ratio of IC50 for mouse P388D1 cells to IC50 for wild type Cryptococcus neoformans serotype A H99; assay type: toxicity; conditions: read-out: Ratio IC50; summary of the method: as §3
Cryptococcus neoformans [10] = experiment: Antifungal activity against fluconazole-resistant Cryptococcus neoformans serotype A MRL862 harboring erg11 mutant measured over 4 days; assay type: functional, organism-based; conditions: MRL862, 96 h; summary of the method: as §2
P388D1 = experiment: Cytotoxicity against mouse P388D1 cells assessed as reduction in cell viability after 72 hrs by resazurin-based fluorescence assay; conditions: P388D1, 72 h
Summary of the method: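 P388D1 cells in Ham's F-12 + 10% FBS + 2 mM L-glutamine seeded at 5 x 10^3 per well, adhered overnight, exposed to compounds 80 to 0.3 µM for 72 h. Viability read as resorufin fluorescence (530/590 nm) after 0.1 mM resazurin, pre-saturation time points, versus untreated cells; three biological replicates; IC50 by non-linear regression.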

Cryptococcus neoformans [11] = experiment: Antifungal activity against fluconazole-resistant Cryptococcus neoformans serotype A TES9 harboring erg11 mutant measured over 4 days; assay type: functional, organism-based; conditions: TES9, 96 h; summary of the method: as §2
Cryptococcus neoformans [12] = experiment: Antifungal activity against wild-type fluconazole-sensitive Cryptococcus neoformans serotype D B3501 measured over 4 days; assay type: functional, organism-based; conditions: B3501, 96 h; summary of the method: as §2
Histoplasma capsulatum [13] = experiment: Antifungal activity against RFP expressing Histoplasma capsulatum infected in LacZ-expressing mouse P388D1 cells incubated for 6 days measured daily by fluorescence assay; assay type: functional, organism-based
Summary of the method: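 LacZ-expressing P388D1 macrophages (3x10^4 per well, adhered 3 h) infected with RFP Histoplasma yeasts at MOI 1:2 for 3 h, medium replaced with F-12 + 10% serum, overnight at 37 °C, then compound gradient added for 6 days. RFP fluorescence (530/590 nm) read daily; day-4 values relative to untreated infected cells fitted by non-linear regression; triplicate.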

Row | SMILES | IC50 (Histoplasma capsulatum [2]) [µM] | MIC90 (Histoplasma capsulatum [2]) [µM] | IC50 (Cryptococcus neoformans [5]) [µM] | selectivity ratio [8] | IC50 (P388D1) [µM] | MIC90 (Cryptococcus neoformans [5]) [µM] | other results
1 | O=C(CCC1CCCCC1)Nc1ncc(Cc2ccnc3ccccc23)s1 | > 20 | > 40 | > 20 | – | – | – | solubility [1]: 3 µg/mL (≈ 7.9 µM); Ratio [3]: 1.7; IC50 (Histoplasma capsulatum [4]): 15.7 µM; MIC90 (Histoplasma capsulatum [4]): 40 µM (≈ 15.2 µg/mL); IC50 (Cryptococcus neoformans [6]): > 20 µM; MIC90 (Cryptococcus neoformans [6]): > 40 µM; solubility [7]: 5 µg/mL (≈ 13.2 µM)
2 | O=C(Nc1ncc(Cc2cccc3ccsc23)s1)C1CCCCC1 | 0.2 | 0.31 (≈ 0.111 µg/mL) | 0.34 | > 200 | > 40 | 0.63 (≈ 0.225 µg/mL) | selectivity ratio [9]: > 118; IC50 (Cryptococcus neoformans [10]): 0.2 µM; MIC90 (Cryptococcus neoformans [10]): 0.63 µM (≈ 0.225 µg/mL); IC50 (Cryptococcus neoformans [11]): 0.23 µM; MIC90 (Cryptococcus neoformans [11]): 0.63 µM (≈ 0.225 µg/mL); IC50 (Cryptococcus neoformans [12]): 0.27 µM; MIC90 (Cryptococcus neoformans [12]): 0.63 µM (≈ 0.225 µg/mL); MIC (Histoplasma capsulatum [13]; 144 h): 2.5 µM (≈ 0.891 µg/mL); IC50 (Histoplasma capsulatum [13]; P388D1, 144 h): 1.38 µM
3 | O=C(CCC1CCCCC1)Nc1ncc(Cc2cccc3ccccc23)s1 | 0.6 | 1.25 (≈ 0.473 µg/mL) | > 20 | 46 | 27.6 | > 40 | –
4 | O=C(CCC1CCCCC1)Nc1ncc(Cc2cccc3c2CCC3)s1 | 0.38 | 0.63 (≈ 0.232 µg/mL) | > 20 | > 105 | > 40 | > 40 | –
5 | O=C(Nc1ncc(Cc2cccnc2)s1)C1CCCCC1 | > 20 | – | > 20 | – | – | – | solubility [1]: 340 µg/mL (≈ 1130 µM); Ratio [3]: 1.7; IC50 (Histoplasma capsulatum [4]): > 20 µM; MIC90 (Histoplasma capsulatum [4]): > 40 µM; IC50 (Cryptococcus neoformans [6]): > 20 µM; MIC90 (Cryptococcus neoformans [6]): > 40 µM; solubility [7]: 590 µg/mL (≈ 1960 µM)
6 | O=C(CCC1CCCCC1)Nc1ncc(Cc2cccc3c2CCCC3)s1 | 0.9 | 2.5 (≈ 0.956 µg/mL) | > 20 | 27 | 24.3 | > 40 | –
7 | O=C(Nc1ncc(Cc2cc3sccc3s2)s1)C1CCCCC1 | > 20 | > 40 | > 20 | – | – | > 40 | –
8 | O=C(Nc1ncc(Cc2csc3ccccc23)s1)C1CCCCC1 | > 20 | > 40 | > 20 | – | – | > 40 | –
9 | O=C(Nc1ncc(Cc2cccc3c2CCCC3)s1)C1CCCCC1 | > 20 | > 40 | > 20 | – | – | > 40 | –
10 | O=C(Nc1ncc(Cc2ccccc2)s1)C1CCCCC1 | 1.06 | 2.5 (≈ 0.751 µg/mL) | 1.36 | > 38 | > 40 | 2.5 (≈ 0.751 µg/mL) | selectivity ratio [9]: > 29
11 | O=C(CCC1CCCCC1)Nc1ncc(Cc2ccncc2)s1 | 7.67 | 20 (≈ 6.59 µg/mL) | > 20 | > 5 | > 40 | – | solubility [1]: 40 µg/mL (≈ 121 µM); Ratio [3]: 3.5; IC50 (Histoplasma capsulatum [4]): 11.1 µM; MIC90 (Histoplasma capsulatum [4]): 40 µM (≈ 13.2 µg/mL); IC50 (Cryptococcus neoformans [6]): > 20 µM; MIC90 (Cryptococcus neoformans [6]): > 40 µM; solubility [7]: 140 µg/mL (≈ 425 µM)
12 | O=C(CCC1CCCCC1)Nc1ncc(C(=O)c2cccc3ccccc23)s1 | 0.64 | 1.25 (≈ 0.491 µg/mL) | > 20 | > 63 | > 40 | > 40 | –
13 | CCc1cnc(NC(=O)CCC2CCCCC2)s1 | > 20 | > 40 | > 20 | – | – | > 40 | –
14 | O=C(CCC1CCCCC1)Nc1ncc(Cc2cccc3ccoc23)s1 | 0.4 | 0.63 (≈ 0.232 µg/mL) | > 20 | 44 | 17.8 | > 40 | –
15 | O=C(CCC1CCCCC1)Nc1ncc(Cc2cccc3sccc23)s1 | 0.2 | 0.31 (≈ 0.119 µg/mL) | > 20 | > 200 | > 40 | > 40 | –
